Screening results deposited in PubChem by several laboratories.
Exocytosis inh: lytic granule exocytosis inhibition. TALL-104 LAMP-1 surface exposure, flow cytometry; cells stimulated with thapsigargin and PMA. inhibition, % at 10 µM. hit rate 0.66% among 360,000;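 active means inhibition above about 55%, limit read from the data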
T cell HTS: T cell immune modulation candidate. hit rate 0.068% among 330,000. response (vesicle binding), % at 7 µM. 2C CD8+ T cell-vesicle binding, flow cytometry; stronger effect = lower value;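 active means response, share of CD8 T cells binding vesicles, and their 90th percentile fluorescence all below set limits, cut at about 80% in these data, passing the limit was not always enough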;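 further: values below 100% mean blocked vesicle binding to the CD8+ T cells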
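Read-out – percent CD8+ FL2 mean versus row control · System – murine 2C transgenic CD8+ T lymphocytes · Times – 1.5 h cell–vesicle binding at 37 °C, then 20 min icy labelling · Control set – naked vesicles low, QL9 vesicles with vehicle high · Detection – cytometric PE anti-B7-1 and Alexa647 anti-CD8 signals after 1% paraformaldehyde fixation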
EP2 mod: modulators of human EP2 prostaglandin E2 receptor | AID 940 | EP2-expressing cells, cAMP HTRF FRET, PGE2 co-stimulation | induction, % at 25 µM | hit rate 0.83% among 260,000 | P43116;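 active means compounds whose cAMP rise, as percent of the full-agonist control response, exceeds 60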;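 further: rat C6 glioma line stably carrying human EP2 under a CMV promoter; the protocol text gives 20 µM as final concentration; 100% = response of wells given 1 µM PGE2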
MC4R antagonist: blocks human MC4R cAMP signaling. P32245. MC4R-expressing cells, MTII-stimulated cAMP, LANCE TR-FRET. inhibition, % at 6.5 µM. hit rate 0.48% among 360,000. AID 540295;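 active means inhibition above its plate's cutoff, the mean of tested wells on that plate plus 3 SD, cut at about 29% in these data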;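 further: 0% = Melanotan II alone and 100% = Melanotan II plus saturating MCL0020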
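System: U2OS cells stably expressing human melanocortin 4 receptor (MC4R). Reagent: Melanotan II challenge after compound preincubation. Doses: 6.5 µM. Times: 30-min compound, 1-h challenge, 1-h detection, room temperature. Measured by: TR-FRET with Eu-cAMP and labeled anti-cAMP, 671 nm. Replicates: singlicate.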
MC4R ag barr: activates human MC4R beta-arrestin recruitment; AID 540308; hit rate 0.98% among 360,000; U2OS MC4R beta-arrestin complementation, luminescence; percent of melanotan II response, DMSO zero; activation, % at 8.9 µM; P32245;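 active means activation above a per-plate cutoff, the mean activation of sample wells on that plate plus 3 SD, cut at about 8% in these data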
PGE2 EP2 inh: EP2 receptor (human) inhibition. inhibition, % at 25 µM. hit rate 0.52% among 260,000. C6 glioma cells expressing human EP2, cAMP TR-FRET; cells stimulated with saturating PGE2;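 active means percent inhibition above 40 after rounding to a whole number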;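 further: rat C6 glioma host cells with rolipram phosphodiesterase inhibitor present; the protocol text gives 20 µM as final concentration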
MC4R barr conf: human MC4R beta-arrestin agonism confirmation; shares compounds with MC4R ag barr; U2OS MC4R beta-arrestin recruitment, luminescence; scaled DMSO 0%, Melanotan II 100%; activation, % at 8.9 µM; hit rate 31% among 2,400; AID 602192;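 active means mean activation across replicates above the hit cutoff set in the earlier primary screen, cut at about 8% in these data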
MOR-DOR barr ag: counter-screen for MC4R agonists: agonists of mu-delta opioid heterodimer; activation, % at 9.2 µM; U2OS PathHunter beta-arrestin, beta-gal luminescence; percent of deltorphin B response, DMSO zero; AID 602194; shares compounds with MC4R ag barr; hit rate 5.8% among 2,400;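 active means mean activation across replicates exceeds the hit threshold derived in the earlier primary screen, cut at about 18% in these data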;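 further: 100% = deltorphin B at 0.9 µM final and 0% = DMSO alone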
The depositor's hits bear a star; i = inactive; nt = not tested or not shown. Hits are enriched below; roughly 2.6% of the tested compounds scored in any of these assays.

SMILES	Exocytosis inh	T cell HTS	EP2 mod	MC4R antagonist	MC4R ag barr	PGE2 EP2 inh	MC4R barr conf	MOR-DOR barr ag
Clc1ccc(/C=N/NC2=Nc3cccc4cccc2c34)cc1	-1	397	6	-6	16*	3	22*	8
O=C(CSc1ccccc1)Nc1nnc(COc2ccc(Cl)cc2)s1	-1	307	11	-2	18*	6	3	7
O=C(Nc1nnc(COc2ccccc2)s1)C1CCC1	nt	nt	-29	nt	nt	9	nt	nt
CCCOc1c(Br)cc(C(=O)OCC(=O)NC(=O)c2cccn2C)cc1OC	-4	419	nt	1	18*	nt	8.6*	7
S=C1Nc2ccccc2Sc2ccc(Cl)cc21	3	224	-8	-9	23*	1	10*	7
COc1ccc(C(=O)OCc2cc3cccc(C)c3[nH]c2=O)cc1	-2	198	45	5	15*	14	2	14
CCc1ccc2[nH]c(=O)c(CN(CC3CCCO3)C(=O)NCc3ccccc3)cc2c1 (stereo not drawn)	nt	nt	1	nt	nt	12	nt	nt
CCC(C)(C)NC(=O)C(c1ccc(C)cc1)N(Cc1ccco1)C(=O)Cn1nnc2ccccc21 (stereo not drawn)	-1	486	38	-2	9.9*	20	3	5
COc1cccc(-c2cnc3c(NC=O)cc(-c4ccoc4)cn23)c1	11	nt	nt	-2	44*	nt	34*	0
CCC(C)(C)n1nnnc1C(c1cc2cc(C)c(C)cc2[nH]c1=O)N1CCCc2ccccc21 (stereo not drawn)	nt	nt	24	nt	nt	18	nt	nt
COC(=O)[C@H]1CN(C(=O)c2cnn(C)c2C)C[C@@H]1c1ccc(F)cc1	nt	nt	-7	nt	nt	nt	nt	nt
O=C(NCc1ccccc1)N1CCN(c2ccc(Cl)c(Cl)c2)CC1	-2	241	-28	2	22*	15	1	5
N#C/C(=C\c1cn(Cc2cccc(F)c2)c2ccccc12)C(=O)NCc1ccco1	10	240	-8	-1	31*	8	6	2
COc1ccc(N2C(=O)CCC(C(=O)N3CCC(C(N)=O)CC3)C2c2ccc(F)cc2)cc1 (stereo not drawn)	1	325	13	-4	-1	6	nt	nt
COc1ccc(OC)c(NC(=O)COC(=O)c2cc3c(s2)CCC3)c1	0	215	0	12	20*	2	7	7
CC1CCN(c2ccc3nnc(CCC(=O)Nc4cc(F)ccc4F)n3n2)CC1	0	229	nt	-2	-1	nt	nt	nt
CCC(=O)OCc1cc2cccc(C)c2[nH]c1=O	-1	282	6	7	0	-7	nt	nt
Cc1cc(C(=O)Nc2ccccc2N2CCOCC2)no1	2	600	nt	-3	-1	nt	nt	nt
CCc1ccc(OCC(=O)NCCOc2ccccc2)cc1	-4	138	-46	0	1	10	nt	nt
CC(C)CSc1nc2c(c(=O)[nH]c(=O)n2C)n1CC(O)COc1cccc2ccccc12 (stereo not drawn)	0	nt	36	7	14*	15	3	5
O=C(Nc1cccc(C(F)(F)F)c1)c1cc(-c2ccc(F)cc2)on1	2	246	20	5	16*	9	6	4
Cc1cc(C)cc(-c2nnc(SCC(=O)NCC3CCCO3)o2)c1 (stereo not drawn)	-5	nt	nt	8	-1	nt	nt	nt
Cc1n[nH]c(C)c1S(=O)(=O)N(CC(=O)N1CCc2ccccc21)c1ccc(C(C)C)cc1	-5	289	2	-28	13*	13	8	7
Brc1cc2c(cc1-c1nc3ccccc3s1)OCO2	12	i	nt	8	15*	nt	1	4
CN1CCN(C2Cc3ccccc3Sc3ccc(Cl)cc32)CC1 (stereo not drawn)	14	632	-3	-2	4	16	nt	nt
SMILES	Exocytosis inh	T cell HTS	EP2 mod	MC4R antagonist	MC4R ag barr	PGE2 EP2 inh	MC4R barr conf	MOR-DOR barr ag
COc1ccc(S(=O)(=O)N2CCN(c3ncccn3)CC2)cc1[N+](=O)[O-]	-2	164	nt	-5	1	nt	nt	nt
CCC(C(=O)NCc1ccco1)N(C(=O)CNS(=O)(=O)c1ccc(C)cc1)c1ccccc1OC (stereo not drawn)	0	nt	3	7	-2	14	nt	nt
OC(c1ccccc1)c1ncc(-c2ccc(Cl)cc2)[nH]1 (stereo not drawn)	-4	nt	nt	-1	-1	nt	nt	nt
COc1ccccc1NC(=O)COC(=O)c1cc2c(s1)CCC2	8	nt	nt	4	2	nt	nt	nt
COc1cc(-c2nc(-c3ccccc3)c(-c3cccs3)[nH]2)cc(OC)c1OC	16	490	33	17	-1	11	nt	nt
COc1ccc(CNC(=O)/C=C/c2ccc(OCCCF)cc2)cc1	-3	522	-27	4	3	8	nt	nt
COC(=O)c1ccccc1NC(=O)C1CC(c2ccccc2O)=NO1 (stereo not drawn)	-3	148	27	6	14*	12	-2	4
CC(C)=C[C@H]1C[C@H](C)[C@H]2CC[C@H](C)c3c(O)c(O[C@H]4OC[C@H](O)[C@@H](O)[C@@H]4O)c(C)c1c32	-6	nt	nt	-5	12*	nt	4	2
CC(=O)c1cccc(NS(=O)(=O)c2ccc(N/C=C\C(=O)c3ccc(C)cc3)cc2)c1	4	298	-29	6	30*	16	0	5
CC(=O)c1cccc(NC(=O)c2ccc3ccccc3c2)c1	22	194	nt	4	0	nt	nt	nt
COc1ccc(-c2sc3cc(OC)c(OC)cc3c2C#CCO)cc1	0	379	nt	7	18*	nt	16*	15
Cc1onc(-c2ccccc2)c1C(=O)N/N=C/c1ccc([N+](=O)[O-])s1	-3	790	-12	1	-2	10	nt	nt
c1ccc(-c2nc(-c3cccs3)[nH]c2-c2ccccc2)cc1	14	593	0	7	9.6*	13	3	5
COCc1ccc(C(=O)NC2CCSc3ccccc32)cc1 (stereo not drawn)	3	588	nt	7	-1	nt	nt	nt
CN(C(=O)c1ccc(Cl)cc1)C1CCS(=O)(=O)C1 (stereo not drawn)	4	260	nt	-4	0	nt	nt	nt
O=C(CNC(=S)NC(=O)c1ccc(Cl)cc1)c1ccccc1	-6	364	2	-1	12*	5	2	3
CC(=O)Nc1ccc(NC(=O)CN2CCN(c3cccc(C(F)(F)F)c3)CC2)cc1	-4	170	-9	8	2	8	nt	nt
